Activity calls are given as the source filed them. No cut-off for these calls is given here.
Key:
Canis familiaris [1] = experiment: Uroselectivity was determined by measuring effective dose required for 5 mmHg increase of intraurethral pressure (IUP) in vivo in dog; IA = Inactive; format: functional, organism-based; details: Canis lupus familiaris
Procedure, shortened: (§1)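 Dog model recording intraurethral pressure (IUP) and mean arterial pressure (MAP) simultaneously. Increasing iv doses given, maximal effect of each dose taken. Doses giving a 5 mmHg rise in IUP (ED Δ5) or 20 mmHg rise in MAP (ED Δ20) were calculated, in nmol/kg ± SEM, n ≥ 4 (2 or 3 where footnoted).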

Canis familiaris [2] = experiment: Uroselectivity was determined by measuring effective dose required for 20 mmHg increase of mean arterial pressure (MAP) in vivo in dog; IA = Inactive; format: functional, organism-based; details: Canis lupus familiaris; Artery; procedure, shortened: as §1
[3] = molecular target: T1, Alpha-1A adrenergic receptor (Oryctolagus cuniculus) (UniProt O02824); experiment: Efficacy relative to phenylephrine (PE) to constrict tissue containing the alpha-1A adrenergic receptor in rabbit urethra; format: functional, tissue-based
T1 sequence (whole entry): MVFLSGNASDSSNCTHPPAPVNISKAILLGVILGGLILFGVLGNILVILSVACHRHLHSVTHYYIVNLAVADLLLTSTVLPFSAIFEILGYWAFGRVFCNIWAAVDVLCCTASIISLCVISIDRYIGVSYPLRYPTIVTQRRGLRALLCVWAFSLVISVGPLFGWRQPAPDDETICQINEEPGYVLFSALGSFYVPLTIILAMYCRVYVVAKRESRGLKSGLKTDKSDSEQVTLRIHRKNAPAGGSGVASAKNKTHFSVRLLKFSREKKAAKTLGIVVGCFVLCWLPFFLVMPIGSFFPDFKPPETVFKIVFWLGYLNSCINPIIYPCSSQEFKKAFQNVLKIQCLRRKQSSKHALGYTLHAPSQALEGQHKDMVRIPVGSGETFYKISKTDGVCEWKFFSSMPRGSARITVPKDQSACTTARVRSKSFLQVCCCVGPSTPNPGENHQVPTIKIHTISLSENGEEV
Procedure, shortened: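 α1-agonist dose–response curves in isolated tissue: rabbit urethra (α1A), rat spleen (α1B), rat aorta (α1D). Agonist potency and efficacy read from the concentration–response curves.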

[4] = molecular target: Alpha-1A adrenergic receptor (Oryctolagus cuniculus) (UniProt O02824); experiment: Functional agonism of the compounds to constrict tissue containing the alpha-1A adrenergic receptor in rabbit urethra; Inactive
[5] = molecular target: Alpha adrenergic receptor 1A and 1D (Rattus norvegicus) (UniProt P23944+P43140); experiment: Selectivity is ratio of pKi (binding affinity) of Alpha-1D to that of alpha1A; format: protein assay
[6] = molecular target: T2, Alpha-1D adrenergic receptor (Rattus norvegicus, UniProt P23944); experiment: In vitro binding affinity towards alpha-1D adrenergic receptor of rat clone in radioligand binding assay
T2 sequence (P23944 whole entry): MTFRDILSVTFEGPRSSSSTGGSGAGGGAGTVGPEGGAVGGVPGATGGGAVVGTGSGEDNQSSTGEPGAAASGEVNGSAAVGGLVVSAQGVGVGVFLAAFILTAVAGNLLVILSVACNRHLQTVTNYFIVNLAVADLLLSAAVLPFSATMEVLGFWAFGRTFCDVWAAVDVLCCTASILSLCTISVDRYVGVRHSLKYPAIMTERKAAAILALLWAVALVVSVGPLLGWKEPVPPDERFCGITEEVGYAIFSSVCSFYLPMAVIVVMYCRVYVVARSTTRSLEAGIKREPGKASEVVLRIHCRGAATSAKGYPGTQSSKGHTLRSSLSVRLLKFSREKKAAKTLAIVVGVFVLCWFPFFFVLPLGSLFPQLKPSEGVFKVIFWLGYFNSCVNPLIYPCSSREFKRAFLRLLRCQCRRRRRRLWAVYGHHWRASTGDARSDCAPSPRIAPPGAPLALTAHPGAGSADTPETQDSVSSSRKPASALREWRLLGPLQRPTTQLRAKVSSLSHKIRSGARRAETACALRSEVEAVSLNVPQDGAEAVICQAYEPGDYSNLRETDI
Procedure, shortened: (§2)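 Radioligand binding at α1 subtypes: α1A from rat submaxillary gland, α1B hamster clone, α1D rat clone. Run essentially per an earlier method.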

[7] = molecular target: T3, Alpha-1A adrenergic receptor (Bos taurus, UniProt P18130); experiment: In vitro binding affinity towards alpha-1A adrenergic receptor of bovine clone in radioligand binding assay
T3 sequence (P18130 whole entry): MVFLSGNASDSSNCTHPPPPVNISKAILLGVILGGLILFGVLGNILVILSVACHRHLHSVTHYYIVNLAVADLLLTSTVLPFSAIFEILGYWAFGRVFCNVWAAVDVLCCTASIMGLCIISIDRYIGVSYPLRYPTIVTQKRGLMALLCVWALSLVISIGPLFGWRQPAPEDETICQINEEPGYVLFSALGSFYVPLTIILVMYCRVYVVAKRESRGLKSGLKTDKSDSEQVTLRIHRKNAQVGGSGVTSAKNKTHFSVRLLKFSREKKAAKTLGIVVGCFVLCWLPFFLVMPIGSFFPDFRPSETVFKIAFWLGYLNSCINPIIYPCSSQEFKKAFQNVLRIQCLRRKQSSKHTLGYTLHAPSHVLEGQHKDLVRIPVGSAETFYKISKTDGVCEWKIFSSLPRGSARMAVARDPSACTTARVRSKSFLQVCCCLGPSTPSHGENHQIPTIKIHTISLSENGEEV

[8] = molecular target: T4, Alpha-1B adrenergic receptor (Mesocricetus auratus, UniProt P18841); experiment: In vitro binding affinity towards alpha-1B adrenergic receptor of hamster clone in radioligand binding assay; format: single protein; procedure, shortened: as §2
T4 sequence (P18841 whole entry): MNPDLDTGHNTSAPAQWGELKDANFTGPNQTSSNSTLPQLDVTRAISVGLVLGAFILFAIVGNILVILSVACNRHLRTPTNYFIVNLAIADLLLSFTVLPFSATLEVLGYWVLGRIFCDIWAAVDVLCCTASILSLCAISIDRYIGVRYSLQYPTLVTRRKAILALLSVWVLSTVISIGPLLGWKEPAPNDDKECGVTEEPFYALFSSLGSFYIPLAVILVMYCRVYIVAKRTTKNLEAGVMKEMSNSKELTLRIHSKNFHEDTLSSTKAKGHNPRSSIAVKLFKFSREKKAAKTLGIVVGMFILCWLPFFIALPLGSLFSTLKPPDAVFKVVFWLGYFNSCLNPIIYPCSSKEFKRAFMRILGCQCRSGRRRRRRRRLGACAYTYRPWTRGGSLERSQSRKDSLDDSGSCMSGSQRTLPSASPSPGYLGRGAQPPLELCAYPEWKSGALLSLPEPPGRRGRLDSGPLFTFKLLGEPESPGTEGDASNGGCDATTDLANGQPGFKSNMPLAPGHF

[9] = molecular target: Alpha adrenergic receptor 1A and 1B (Rattus norvegicus) (UniProt P15823+P43140); experiment: Selectivity is ratio of pKi (binding affinity) of alpha-1B receptor to that of alpha-1A receptor.; format: protein assay
Alpha adrenergic receptor 1A and 1B (Rattus norvegicus), sequence (P15823 whole entry, looked up): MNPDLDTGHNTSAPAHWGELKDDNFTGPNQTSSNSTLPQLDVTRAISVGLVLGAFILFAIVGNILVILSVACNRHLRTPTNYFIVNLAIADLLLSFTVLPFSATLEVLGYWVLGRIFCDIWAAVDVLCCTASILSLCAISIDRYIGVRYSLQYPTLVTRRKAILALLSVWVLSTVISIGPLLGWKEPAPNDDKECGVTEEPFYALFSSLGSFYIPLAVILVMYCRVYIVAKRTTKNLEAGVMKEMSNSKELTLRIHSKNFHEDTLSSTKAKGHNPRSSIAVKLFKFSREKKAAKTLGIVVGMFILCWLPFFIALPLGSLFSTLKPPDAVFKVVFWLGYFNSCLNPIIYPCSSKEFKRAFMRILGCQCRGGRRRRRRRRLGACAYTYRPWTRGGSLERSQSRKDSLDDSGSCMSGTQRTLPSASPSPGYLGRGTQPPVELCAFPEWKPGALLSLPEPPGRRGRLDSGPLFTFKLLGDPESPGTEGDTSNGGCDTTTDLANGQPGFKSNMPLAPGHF
Alpha adrenergic receptor 1A and 1B (Rattus norvegicus), sequence (P43140 whole entry, looked up): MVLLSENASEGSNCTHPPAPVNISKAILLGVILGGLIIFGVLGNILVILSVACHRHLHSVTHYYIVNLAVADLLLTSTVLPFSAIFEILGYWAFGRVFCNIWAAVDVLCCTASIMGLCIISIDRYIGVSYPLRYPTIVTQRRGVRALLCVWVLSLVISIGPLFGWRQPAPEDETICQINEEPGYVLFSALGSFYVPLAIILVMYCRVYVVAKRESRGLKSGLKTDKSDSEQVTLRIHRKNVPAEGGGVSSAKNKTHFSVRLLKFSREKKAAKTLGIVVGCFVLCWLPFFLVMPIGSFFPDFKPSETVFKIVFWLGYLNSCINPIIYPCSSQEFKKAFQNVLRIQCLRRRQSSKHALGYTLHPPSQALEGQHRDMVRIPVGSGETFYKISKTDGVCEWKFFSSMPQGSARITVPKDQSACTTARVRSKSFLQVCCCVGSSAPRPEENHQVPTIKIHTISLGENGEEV

Row | Efficacy [3] [%] | pD2 [4] | Selectivity [5] | Ki [6] [nM] | Ki [7] [nM] | Ki [8] [nM] | Selectivity [9] | Structure (SMILES) | ED delta5 (Canis familiaris [1]) | ED delta20 (Canis familiaris [2])
1 | – | – | – | – | – | – | – | CS(=O)(=O)Nc1cccc2c1CCC=C2c1c[nH]cn1 | inactive | inactive
2 | 40 | – | – | – | – | – | – | Cn1cnc(C2CCCc3c(NS(C)(=O)=O)cccc32)c1 (stereo unspecified) | inactive | inactive
3 | – | inactive | 0.4 | 100 | 692 | 214 | 1 | O=S(=O)(Nc1cccc2c1CCCC2c1c[nH]cn1)c1ccc2ccccc2c1 (stereo unspecified) | – | –
